mIAP inh – mouse IAP inhibition; inhibition, % at 10 µM; purified mouse IAP, CDP-Star luminescence, 30 min; 330,000 tested, 0.2% active; AID 2806;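 active means inhibition of at least 40% at 10 µM in the primary screen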
mIAP activ – increases mouse intestinal alkaline phosphatase activity; muIAP, CDP-Star luminescence, 30 min; active compounds read high; 1 = vehicle-only enzyme signal, 0 = enzyme-free wells; activation factor at 10 µM; 330,000 tested, 0.24% active;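 active means activation factor of at least 2 at 20 µM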
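Assay system: mouse IAP enzyme; Reagent: CDP-Star chemiluminescent phosphatase substrate; Compound: DMSO-dissolved test compounds; Incubation: 30 min, room temperature; Technique: luminescence from enzymatic CDP-Star hydrolysis; Controls: DMSO-only wells and no-enzyme negative control.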
bIAP inhibitor – intestinal alkaline phosphatase (bovine) inhibition; purified bovine IAP, CDP-star luminescence, 30 min; inhibition, % at 20 µM; 190,000 tested, under 10 active; AID 1019;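 active means over 50% inhibition of intestinal alkaline phosphatase at 20 µM in the single-dose screen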
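Incubation: 30 min reaction at room temperature / Material: purified bovine intestinal alkaline phosphatase (IAP) enzyme / Input: enzyme at 1/65,000,000 dilution / Dosing: 20 µM single dose / Signal: CDP-star luminescence signal / Reagent: CDP-star chemiluminescent phosphatase substrate, 30 µM final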
hIAP block – human IAP inhibition. P09923. purified IAP, CDP-Star luminescence, 30 min. inhibition, % at 10 µM. 330,000 tested, 0.12% active. AID 2544;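 active means inhibition reaching a set limit with compound at 10 µM in the primary screen, cut at about 35% in these data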
Target sequence (P09923 whole entry, looked up): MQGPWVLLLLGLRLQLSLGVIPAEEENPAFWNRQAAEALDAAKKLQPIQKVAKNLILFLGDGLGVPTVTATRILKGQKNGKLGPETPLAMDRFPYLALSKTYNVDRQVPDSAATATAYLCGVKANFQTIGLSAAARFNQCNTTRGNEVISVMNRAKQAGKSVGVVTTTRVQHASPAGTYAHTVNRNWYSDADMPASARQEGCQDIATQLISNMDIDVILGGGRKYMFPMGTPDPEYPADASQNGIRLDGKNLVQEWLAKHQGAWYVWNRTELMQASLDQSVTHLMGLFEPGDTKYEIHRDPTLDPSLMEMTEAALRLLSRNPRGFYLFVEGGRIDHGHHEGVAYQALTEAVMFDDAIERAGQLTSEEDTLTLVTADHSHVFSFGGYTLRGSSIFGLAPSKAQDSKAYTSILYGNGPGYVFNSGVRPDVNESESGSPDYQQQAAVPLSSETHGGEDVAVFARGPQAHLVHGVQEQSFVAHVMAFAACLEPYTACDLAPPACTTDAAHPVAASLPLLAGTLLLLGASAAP
bIAP activator – increases bovine intestinal alkaline phosphatase activity; AID 1016; activation factor at 20 µM; purified bovine IAP, CDP-star luminescence, 30 min; active compounds read high; fold of DMSO-control signal, blank-subtracted; 200,000 tested, 0.17% active;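 active means activation factor of 2 or more at 20 µM, a signal rise over negative controls twice the positive control's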
hIAP activ – increases human intestinal alkaline phosphatase activity; purified human IAP, CDP-Star luminescence, 30 min; active compounds read high; 1 = vehicle-only enzyme, 0 = enzyme-free background; activation factor at 10 µM; 330,000 tested, 0.16% active; AID 2524;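 active means activation factor of the enzyme at least 2-fold when tested at 20 µM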
mIAP inh conf – mouse IAP inhibition confirmation. shares compounds with mIAP inh. purified mouse IAP, CDP-Star luminescence, 30 min. inhibition, % at 10 µM. 11,000 tested, 4.7% active. AID 434971;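 active means inhibition of at least 40% at 10 µM in either of the two replicates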
Of the large screens only hits and unclear results are named; the others gave an inactive call (follow-up assays come after a bar, where shown). A selection: hits, their analogues and other compounds. The true share with any hit is near 0.72%.

Cc1cc(Oc2ccc(-c3ccccc3)cc2)n2ncnc2n1	none
Cn1ccnc1COc1ccc(/C=N/O)cc1	none (no result: bIAP inhibitor, bIAP activator)
COc1ccc(Br)cc1/C=c1\sc2nc(-c3ccco3)nn2c1=O	mIAP inh 60.1 | mIAP inh conf 70.1
O=C(Nc1ccccc1)Nc1ccc2c(c1)CCC2	mIAP activ 2.18 (no result: bIAP inhibitor, bIAP activator) | mIAP inh conf inactive
Cc1ccc(C)c(NC(=O)CCNS(=O)(=O)c2ccc3[nH]c(=O)oc3c2)c1	mIAP inh 70 (no result: bIAP inhibitor, bIAP activator) | mIAP inh conf 82
CNC[C@H]1Oc2ccc(NC(=O)Nc3ccc(OC)cc3)cc2C(=O)N([C@@H](C)CO)C[C@H]1C	mIAP activ 2.99 (no result: bIAP inhibitor, bIAP activator) | mIAP inh conf inactive
CN(CC(=O)Nc1cccc(Cl)c1)S(=O)(=O)c1ccc2[nH]c(=O)oc2c1	mIAP inh 58.3 (no result: bIAP inhibitor, bIAP activator) | mIAP inh conf 74.1
COc1ccccc1NC(=S)NCCSc1ccc(Cl)cc1	none
Cc1csc(NC(=O)CSc2sc3c(O)cc(=O)[nH]c3c2C#N)n1	mIAP inh 47 (no result: bIAP inhibitor, bIAP activator) | mIAP inh conf 68
O=C(CSc1nnc2ccccn12)Nc1cccc(S(=O)(=O)N2CCOCC2)c1	none
O=C(Cc1nnc(NC(=O)c2ccccc2)s1)N/N=C\c1ccc(O)c(O)c1	mIAP inh 72.6 (no result: bIAP inhibitor, bIAP activator) | mIAP inh conf 78.9
COc1ccc(C(=O)NNC(=O)C(NC(=O)c2cc(OC)cc(OC)c2)C(C)C)cc1 (centres undefined)	none (no result: bIAP inhibitor, bIAP activator)
Cc1cccc(-c2nc(NCCCN3CCOCC3)c3ccccc3n2)c1	none
CN(C)CC1CCCCC1OC(=O)c1ccc(S(=O)(=O)N(C)c2ccccc2)cc1 (centres undefined)	none (no result: bIAP inhibitor, bIAP activator)
CN(C)S(=O)(=O)c1ccc(NC(=O)C2CCCN(C(=O)c3ccc(Cl)cc3)C2)cc1 (centres undefined)	none
COc1cccc(-c2cccc(NC(=O)C3CCN(Cc4ccc(CO)o4)CC3)c2)c1	none (no result: bIAP inhibitor, bIAP activator)
Cc1nn(C(=O)CCC(=O)NCCc2ccccc2)c2ccccc12	none (no result: bIAP inhibitor, bIAP activator)
CC(=O)Nc1ccc(S(=O)(=O)NCC(=O)NNC(=O)COc2ccccc2Cl)cc1	none (no result: bIAP inhibitor, bIAP activator)
O=C(O)c1ccc(CSc2n[nH]c(-c3ccco3)n2)cc1	mIAP inh 58 | mIAP inh conf 86
COc1ccccc1N1CCN(C(=O)Oc2ccccc2)CC1	none
CC(OC(=O)c1ccccc1NCc1ccco1)C(=O)Nc1ncc(Cl)cc1Cl (centres undefined)	none
S=C(NCCC(c1ccccc1)c1ccccc1)Nc1ccc(Cl)cc1	mIAP activ 5.91 | mIAP inh conf inactive
Nc1cc2nc3ccccc3oc-2cc1=O	mIAP inh 50.5 (no result: bIAP inhibitor, bIAP activator) | mIAP inh conf 41.5
O=C1NC(=Nc2ccccc2)S/C1=C\C=C\c1ccco1	mIAP inh 73 | mIAP inh conf 72
Nc1ncc2c(n1)-c1ccoc1CC2	mIAP inh 41.0 (no result: bIAP inhibitor, bIAP activator) | mIAP inh conf 56.2
CCNc1nc(Cl)nc(-c2cn(-c3ccccc3)c3ccccc23)n1	none (no result: bIAP inhibitor, bIAP activator)
O=C(Nc1cccc(F)c1)Nc1cccc(Cl)c1	mIAP activ 3.6 (no result: bIAP inhibitor, bIAP activator) | mIAP inh conf inactive
C#CCOCCOCCOCCNc1nc(N2CCN(C(=O)CCCCCCCCCCNC(=O)Cn3cc(C[C@@H](C)O)nn3)CC2)nc(N2CCN(C(=O)CCCCCCCCCCNC(=O)[C@H](CCCN=C(N)N)n3cc(C[C@@H](C)CC)nn3)CC2)n1	mIAP activ 4.91 (no result: bIAP inhibitor, bIAP activator) | mIAP inh conf inactive
Cc1ccc(NC(=O)Cn2c(=O)oc3ccccc32)c(C)c1	none (no result: bIAP inhibitor, bIAP activator)
CCc1nnc(NC(=O)CSc2sc3c(O)cc(=O)[nH]c3c2C#N)s1	mIAP inh 44 (no result: bIAP inhibitor, bIAP activator) | mIAP inh conf 65
O=C1NC(=Nc2ccc(O)cc2)S/C1=C\C=C\c1ccco1	mIAP inh 69.1 (no result: bIAP inhibitor, bIAP activator) | mIAP inh conf 87.6
C#CCOCCOCCOCCNc1nc(N2CCN(C(=O)CCCCCCCCCCNC(=O)Cn3cc(C[C@@H](C)O)nn3)CC2)nc(N2CCN(C(=O)CCCCCCCCCCNC(=O)[C@H](CCCCN)n3cc(CCCC(=O)O)nn3)CC2)n1	none (no result: bIAP inhibitor, bIAP activator)
O=C(CSc1nc2ccccc2o1)N/N=C/c1ccc(O)c(O)c1	mIAP inh 67 (no result: bIAP inhibitor, bIAP activator) | mIAP inh conf 74
O=C(NCc1ccco1)c1nc2c(nnn2Cc2cccc(Cl)c2)c(=O)[nH]1	none
COc1cc(CN2CCC(C(=O)N3CCN(c4ccccc4F)CC3)CC2)ccc1O	none
OCc1nc2ccccc2n1CCCCOc1ccccc1	none (no result: bIAP inhibitor, bIAP activator)
CCn1cc(CN2CCC(C(=O)Nc3cccc(-c4cccc(OC)c4)c3)CC2)cn1	none (no result: bIAP inhibitor, bIAP activator)
O=C(Nc1ccccc1)Nc1cc(Cl)cc(Cl)c1	mIAP activ 4.8 | mIAP inh conf inactive
CSc1ccc(/C=N/n2c(Cc3ccc(Br)cc3)n[nH]c2=S)cc1	none
Fc1ccc2[nH]c3c(NCc4ccccc4)ncnc3c2c1	mIAP activ 2.73 (no result: bIAP inhibitor, bIAP activator) | mIAP inh conf inactive
O=C(Cc1coc2ccc3ccccc3c12)Nc1nccs1	none
O=C1/C(=C/c2ccco2)SC(=S)N1CCC(=O)N1CCCCC1CCO (centres undefined)	mIAP inh 47.4 (no result: bIAP inhibitor, bIAP activator) | mIAP inh conf 57.4
CCCCCCNC(=O)N[C@@H](C(=O)NCCC[C@H]1CN2C(=NC[C@@H]2Cc2ccccc2)N1CCc1cccc(OC)c1)C(C)C	mIAP activ 3.31 (no result: bIAP inhibitor, bIAP activator) | mIAP inh conf inactive
C[C@H](CO)N1C[C@H](C)[C@@H](CN(C)C(=O)NC2CCCCC2)Oc2ccc(NC(=O)Nc3ccccc3)cc2C1=O	mIAP activ 2.59 (no result: bIAP inhibitor, bIAP activator) | mIAP inh conf inactive
CN(CC(=O)Nc1ccc(SC(F)F)cc1)C1CCCCC1	none
O=C(Nc1cnn(Cc2ccccc2)c1)NC12CC3CC(CC(C3)C1)C2	mIAP activ 2.12 | mIAP inh conf inactive
CCOc1cc(C(=O)Nc2cccnc2)cc(OCC)c1OCC	none (no result: bIAP inhibitor, bIAP activator)
CCC1(C)SC(NC(C)=O)=NN1C(C)=O (centres undefined)	none
COc1cc(OC)c(NC(=O)CN(C)S(=O)(=O)c2ccc3[nH]c(=O)oc3c2)cc1Cl	mIAP inh 63.7 (no result: bIAP inhibitor, bIAP activator) | mIAP inh conf 85.9
O=[N+]([O-])c1ccccc1NC(=S)N/N=C/c1ccc(O)c(O)c1	mIAP inh 74.9 | mIAP inh conf 72.1
Cc1cc(-n2nc(C)cc2C)nc(NS(=O)(=O)c2ccccc2Cl)n1	none
O=C(Nc1ccc(Cl)c(Cl)c1)Nc1ccc(Br)cc1F	mIAP activ 3.53 | mIAP inh conf inactive
CCN(Cc1ccccc1)C(c1cc2cc(C)ccc2[nH]c1=O)c1nnnn1CCOC (centres undefined)	mIAP inh 56.4 | mIAP inh conf 57.4
Cc1ccc(N2C(=O)/C(=C/c3ccco3)SC2=S)cc1	mIAP inh 48.9 | mIAP inh conf 60.5
CCCNS(=O)(=O)c1cccn1-c1ncc(C(F)(F)F)cc1Cl	none
